Results as given in ChEMBL document CHEMBL3779766, “Synthesis and biological evaluation of quinoline analogues of flavones as potential anticancer agents and tubulin polymerization inhibitors” (Eur J Med Chem, 2016).
Activity calls are given as the source filed them. The calls are words filed in the database; no cut-off is given here.

Columns and labels:
[1] = test system: A2780; test: Antiproliferative activity against human A2780 cells assessed as cell viability after 48 hrs by MTT assay; format: functional, cell-based; settings: A2780, 48 h
Summary of the method: (§1)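 Cancer cells were seeded at 5×10³ per well in RPMI complete medium. The next day the medium was replaced with a range of test concentrations, with a no-drug RPMI control. Plates ran 48 h at 37 °C, then MTT (4 mg/mL solution) was added for 3 h. Formazan was dissolved in DMSO and absorbance read at 540 nm. Triplicate determinations.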

[2] = Antiproliferative activity against human MCF7/MX cells assessed as cell viability after 48 hrs by MTT assay; format: functional, cell-based; summary of the method: as §1
[3] = test system: MCF7; test: Antiproliferative activity against human MCF7 cells assessed as cell viability after 48 hrs by MTT assay; format: functional, cell-based; settings: MCF7, 48 h; summary of the method: as §1
[4] = test system: A2780; test: Antiproliferative activity against cisplatin resistant human A2780 cells assessed as cell viability after 48 hrs by MTT assay; format: functional, cell-based; settings: A2780, 48 h; summary of the method: as §1
[5] = Cell cycle arrest in human MCF7/MX cells assessed as accumulation at G2/M phase at 100 uM after 72 hrs by propidium iodide staining based flow cytometry (reference value: 5.68%); format: functional
[6] = test system: A2780; test: Cell cycle arrest in cisplatin resistant human A2780 cells assessed as accumulation at G2/M phase at 100 uM after 24 hrs by propidium iodide staining based flow cytometry (reference value: 19.63%); format: functional
[7] = target: T1, Tubulin (Sus scrofa) (UniProt P02554+P02550); test: Inhibition of porcine brain tubulin polymerization at 100 uM measured for 1 hr by fluorescence assay
T1 sequence (P02550 whole entry, looked up): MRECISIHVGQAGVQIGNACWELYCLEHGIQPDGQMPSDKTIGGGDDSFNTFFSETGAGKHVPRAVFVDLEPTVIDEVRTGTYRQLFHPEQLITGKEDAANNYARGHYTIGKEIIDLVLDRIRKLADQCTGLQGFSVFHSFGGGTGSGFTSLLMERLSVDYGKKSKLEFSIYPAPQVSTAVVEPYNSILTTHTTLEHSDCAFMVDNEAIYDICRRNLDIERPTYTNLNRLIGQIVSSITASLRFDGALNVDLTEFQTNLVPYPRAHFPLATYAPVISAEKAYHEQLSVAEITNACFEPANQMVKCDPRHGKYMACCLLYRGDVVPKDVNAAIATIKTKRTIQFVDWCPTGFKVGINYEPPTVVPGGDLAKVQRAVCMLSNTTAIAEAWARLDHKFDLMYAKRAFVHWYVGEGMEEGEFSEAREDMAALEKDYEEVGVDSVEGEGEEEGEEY
T1 sequence (P02554 whole entry, looked up): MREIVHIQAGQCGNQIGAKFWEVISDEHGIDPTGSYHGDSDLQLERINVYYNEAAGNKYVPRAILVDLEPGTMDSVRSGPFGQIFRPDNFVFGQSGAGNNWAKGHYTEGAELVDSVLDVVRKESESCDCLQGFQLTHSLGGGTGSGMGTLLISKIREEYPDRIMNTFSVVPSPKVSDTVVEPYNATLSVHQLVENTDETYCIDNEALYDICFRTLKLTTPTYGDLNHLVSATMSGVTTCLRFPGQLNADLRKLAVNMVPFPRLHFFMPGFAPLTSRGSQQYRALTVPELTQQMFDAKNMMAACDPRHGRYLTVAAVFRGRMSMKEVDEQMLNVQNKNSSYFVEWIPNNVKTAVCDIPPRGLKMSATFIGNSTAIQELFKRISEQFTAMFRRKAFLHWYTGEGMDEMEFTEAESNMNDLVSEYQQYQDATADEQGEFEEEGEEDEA
Summary of the method: (§2)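 Polymerization was tracked by a fluorescent reporter incorporating into microtubules (ex 360/em 420 nm) every 1 min for 1 h. Controls were paclitaxel 3 µM (stabilizer) and CA-4 10 µM (destabilizer).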

[8] = test system: MCF7; test: Cell cycle arrest in human MCF7 cells assessed as accumulation at G2/M phase at 100 uM after 72 hrs by propidium iodide staining based flow cytometry (reference value: 6.18%); format: functional
[9] = test system: A2780; test: Cell cycle arrest in human A2780 cells assessed as accumulation at G2/M phase at 100 uM after 24 hrs by propidium iodide staining based flow cytometry (reference value: 12.71%); format: functional
[10] = target: T1, Tubulin (Sus scrofa); test: Inhibition of porcine brain tubulin polymerization at 50 uM measured for 1 hr by fluorescence assay; summary of the method: as §2
[11] = test system: A2780; test: Cell cycle arrest in human A2780 cells assessed as accumulation at G2/M phase at 3 uM after 24 hrs by propidium iodide staining based flow cytometry (reference value: 12.71%); format: functional
[12] = Cell cycle arrest in human MCF7/MX cells assessed as accumulation at G2/M phase at 3 uM after 72 hrs by propidium iodide staining based flow cytometry (reference value: 5.68%); format: functional
[13] = test system: A2780; test: Cell cycle arrest in cisplatin resistant human A2780 cells assessed as accumulation at G2/M phase at 3 uM after 24 hrs by propidium iodide staining based flow cytometry (reference value: 19.63%); format: functional
[14] = test system: MCF7; test: Cell cycle arrest in human MCF7 cells assessed as accumulation at G2/M phase at 3 uM after 72 hrs by propidium iodide staining based flow cytometry (reference value: 6.18%); format: functional
[15] = target: T1, Tubulin (Sus scrofa); settings: 10 uM
[16] = test system: MCF7/MX; test: Induction of apoptosis in human MCF7/MX cells assessed as accumulation at sub G1 phase at 50 uM after 72 hrs by propidium iodide staining based flow cytometry; format: functional, cell-based
Summary of the method: (§3)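 2.5×10⁵ cells were seeded in 6-well plates for 24 h, then treated for 72 h alongside a vehicle control (0.05% DMSO). Cells were ethanol-fixed (70%), then incubated 0.5 h at 37 °C with RNase A (1 mg/mL) plus propidium iodide. Flow cytometry (FL2) gave the percentage of cells in the sub-G1 region as the apoptotic fraction.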

[17] = test system: A2780; test: Induction of apoptosis in human A2780 cells assessed as accumulation at sub G1 phase at 50 uM after 72 hrs by propidium iodide staining based flow cytometry; format: functional, cell-based; summary of the method: as §3
[18] = Cell cycle arrest in human MCF7/MX cells assessed as accumulation at G2/M phase at 50 uM after 72 hrs by propidium iodide staining based flow cytometry (reference value: 5.68%); format: functional
[19] = test system: A2780; test: Induction of apoptosis in cisplatin resistant human A2780 cells assessed as accumulation at sub G1 phase at 50 uM after 72 hrs by propidium iodide staining based flow cytometry; format: functional, cell-based; summary of the method: as §3
[20] = test system: A2780; test: Cell cycle arrest in cisplatin resistant human A2780 cells assessed as accumulation at G2/M phase at 50 uM after 24 hrs by propidium iodide staining based flow cytometry (reference value: 19.63%); format: functional
[21] = test system: A2780; test: Cell cycle arrest in human A2780 cells assessed as accumulation at G2/M phase at 50 uM after 24 hrs by propidium iodide staining based flow cytometry (reference value: 12.71%); format: functional
[22] = test system: MCF7; test: Induction of apoptosis in human MCF7 cells assessed as accumulation at sub G1 phase at 50 uM after 72 hrs by propidium iodide staining based flow cytometry; format: functional, cell-based; summary of the method: as §3
[23] = test system: MCF7; test: Cell cycle arrest in human MCF7 cells assessed as accumulation at G2/M phase at 50 uM after 72 hrs by propidium iodide staining based flow cytometry (reference value: 6.18%); format: functional

Compound	IC50 [1] [µM]	IC50 [3] [µM]	IC50 [4] [µM]	IC50 [2] [µM]	also measured
COc1ccc(-c2cc(C(=O)O)c3c(OC)c(OC)c(OC)cc3n2)cc1OC	> 100	> 100	> 100	> 100	–
COc1cc2nc(-c3ccc(O)cc3O)cc(C(=O)O)c2c(OC)c1OC	> 100	> 100	> 100	> 100	inhibition [7]: Active
COc1ccc(/C=C\c2cc(OC)c(OC)c(OC)c2)cc1O [COMBRETASTATIN A4]	2.84	1.23	2.95	2.97	Activity [11]: 78.38%; Activity [12]: 43.2%; Activity [13]: 25.41%; Activity [14]: 80.09%; inhibition [15]: Active
COc1cc2nc(-c3ccc(O)cc3)cc(C(=O)O)c2c(OC)c1OC	> 100	> 100	> 100	> 100	–
COc1cc(-c2cc(C(=O)O)c3c(OC)c(OC)c(OC)cc3n2)ccc1O	> 100	> 100	> 100	> 100	inhibition [7]: Active
COc1ccc(-c2cc(C(=O)O)c3c(OC)c(OC)c(OC)cc3n2)cc1	> 100	> 100	> 100	> 100	inhibition [7]: Active

Now from value to molecule, other results behind:

IC50 [1] [µM]	IC50 [3] [µM]	IC50 [4] [µM]	Compound	IC50 [2] [µM]	also measured
> 100	> 100	> 100	COc1cc2nc(-c3cccc(O)c3)cc(C(=O)O)c2c(OC)c1OC	> 100	–
38.7	56.3	> 100	COc1ccc(-c2cc(C(=O)O)c3c(OC)c(OC)c(OC)cc3n2)cc1O	98.5	Activity [5]: 3.74%; Activity [6]: 43.12%; inhibition [7]: inactive; Activity [8]: 8%; Activity [9]: 62.15%
> 100	> 100	> 100	COc1cc(-c2cc(C(=O)O)c3c(OC)c(OC)c(OC)cc3n2)cc(OC)c1OC	> 100	–
8.04	16.4	28.4	COc1ccc(-c2cc(CO)c3c(OC)c(OC)c(OC)cc3n2)cc1	39.8	inhibition [10]: Active
29.6	59.5	43.3	COc1ccc(-c2cc(CO)c3c(OC)c(OC)c(OC)cc3n2)cc1O	21.5	inhibition [10]: Active
9.19	49.7	52.2	COc1cc(-c2cc(CO)c3c(OC)c(OC)c(OC)cc3n2)ccc1O	53.9	–
7.98	60.7	23.1	COc1ccc(-c2cc(CO)c3c(OC)c(OC)c(OC)cc3n2)cc1OC	37.1	inhibition [10]: Active
11.4	16.3	8.15	COc1cc(-c2cc(CO)c3c(OC)c(OC)c(OC)cc3n2)cc(OC)c1OC	14.1	Activity [16]: Active; Activity [17]: Active; Activity [18]: 44.8%; Activity [19]: Active; Activity [20]: 62.31%; Activity [21]: 79.59%; inhibition [10]: Active; Activity [22]: Active; Activity [23]: 79.59%
